# Measurements: PMC3149845 (The Journal of neuroscience : the official journal of the …, 2011)
# Changes are numbered by the printed parent chain. Entries after “also recorded” stand apart in the source; their conditions may differ. Where two headings read alike, the source gives them in different places. Peptide text beside a SMILES is read from it.
# Tests used:
# [1] = biological target: hTas1R2:D142E+hTas1R3 (Homo sapiens, UniProt Q8TE23, D142E); assay: Ca2+ mobilization, mutated human receptor; assay type: cell-based; settings: aspartame 10mM, neotame 1mM, sucralose 2 mM; compared with hTas1R2/hTas1R3
# In short: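 HEK293E cells grown at 37°C in Opti-MEM with 5% FBS and seeded at 50,000/well. Cells co-lipofected with Tas1R plasmids and Gα16-gust44 (0.06 μg each per well); medium changed at 20 h, assayed 24 h later. Cells loaded 1 h with Fluo-4 AM in HEPES-buffered HBSS. Tastant added at 30 s; fluorescence (ex 488/em 525 nm) read every 2 s for 150 s more. ΔF/F normalised to human receptor maximal sucralose response; mean ± SEM, three independent experiments.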
# [2] = biological target: T1, hTas1R2:S40T/I67S/D142E+hTas1R3 (Homo sapiens, UniProt Q8TE23, D142E/I67S/S40T); assay: Ca2+ mobilization, mutated human receptor; assay type: cell-based; settings: for calcium response to sweetener: aspartame 10mM, neotame 1mM, sucralose 2 mM, compared with hTas1R2/hTas1R3; for response in dose-response experiment: versus hTas1R2+hTas1R3
# T1 sequence (Q8TE23 20-839 S40T/I67S/D142E): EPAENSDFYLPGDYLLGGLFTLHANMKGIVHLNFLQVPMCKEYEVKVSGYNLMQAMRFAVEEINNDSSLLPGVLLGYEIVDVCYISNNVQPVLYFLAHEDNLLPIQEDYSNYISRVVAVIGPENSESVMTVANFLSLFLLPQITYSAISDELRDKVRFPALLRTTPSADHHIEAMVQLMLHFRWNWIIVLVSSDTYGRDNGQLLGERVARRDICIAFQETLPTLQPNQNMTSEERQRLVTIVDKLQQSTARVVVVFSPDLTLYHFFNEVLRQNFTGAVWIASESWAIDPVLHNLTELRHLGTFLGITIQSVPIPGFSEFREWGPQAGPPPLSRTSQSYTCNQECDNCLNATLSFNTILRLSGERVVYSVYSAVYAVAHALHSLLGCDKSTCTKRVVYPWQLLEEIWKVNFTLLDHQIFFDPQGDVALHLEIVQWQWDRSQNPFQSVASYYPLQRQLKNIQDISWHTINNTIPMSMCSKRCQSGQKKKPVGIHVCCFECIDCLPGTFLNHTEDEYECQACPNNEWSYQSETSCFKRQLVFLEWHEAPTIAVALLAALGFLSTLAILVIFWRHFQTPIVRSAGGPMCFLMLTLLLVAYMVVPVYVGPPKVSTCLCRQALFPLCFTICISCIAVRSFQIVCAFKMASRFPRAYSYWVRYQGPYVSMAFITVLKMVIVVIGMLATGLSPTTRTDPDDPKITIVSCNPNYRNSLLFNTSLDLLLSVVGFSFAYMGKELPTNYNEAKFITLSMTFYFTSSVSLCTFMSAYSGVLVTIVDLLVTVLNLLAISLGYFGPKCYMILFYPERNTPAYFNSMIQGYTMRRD
# T1 sequence (Q7RTX0 21-852 partner): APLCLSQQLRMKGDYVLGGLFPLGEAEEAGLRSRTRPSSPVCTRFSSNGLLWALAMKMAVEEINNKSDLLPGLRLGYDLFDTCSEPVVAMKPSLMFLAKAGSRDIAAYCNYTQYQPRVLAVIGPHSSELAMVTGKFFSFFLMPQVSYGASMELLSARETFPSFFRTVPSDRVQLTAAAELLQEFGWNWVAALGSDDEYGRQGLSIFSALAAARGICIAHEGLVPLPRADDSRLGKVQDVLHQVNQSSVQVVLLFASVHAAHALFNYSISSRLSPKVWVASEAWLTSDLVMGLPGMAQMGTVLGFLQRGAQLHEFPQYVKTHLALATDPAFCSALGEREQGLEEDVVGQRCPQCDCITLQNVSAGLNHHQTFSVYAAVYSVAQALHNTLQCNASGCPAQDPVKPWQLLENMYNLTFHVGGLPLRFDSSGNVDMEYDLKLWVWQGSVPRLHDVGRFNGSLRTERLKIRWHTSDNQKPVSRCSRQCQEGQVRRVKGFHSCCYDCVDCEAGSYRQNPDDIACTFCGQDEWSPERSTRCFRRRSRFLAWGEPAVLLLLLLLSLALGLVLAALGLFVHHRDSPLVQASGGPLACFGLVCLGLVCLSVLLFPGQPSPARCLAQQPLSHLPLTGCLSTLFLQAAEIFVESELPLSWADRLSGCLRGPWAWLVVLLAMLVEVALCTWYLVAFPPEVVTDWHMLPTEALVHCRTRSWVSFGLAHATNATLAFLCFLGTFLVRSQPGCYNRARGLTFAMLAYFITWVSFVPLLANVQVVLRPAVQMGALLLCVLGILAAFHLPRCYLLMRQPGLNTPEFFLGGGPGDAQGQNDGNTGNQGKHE
# [3] = biological target: T2, hTas1R2:S40T/D142E+hTas1R3 (Homo sapiens, UniProt Q8TE23, D142E/S40T); assay: Ca2+ mobilization, mutated human receptor; assay type: cell-based; settings: for calcium response to sweetener: aspartame 10mM, neotame 1mM, sucralose 2 mM, compared with hTas1R2/hTas1R3; for response in dose-response experiment: versus hTas1R2+hTas1R3
# T2 sequence (Q8TE23 20-839 S40T/D142E): T1 sequence (Q8TE23 20-839 S40T/I67S/D142E) with S48I
# T2 sequence (Q7RTX0 21-852 partner): T1 sequence (Q7RTX0 21-852 partner)
# [4] = biological target: smTas1R2:T40S/S67I/E142D+smTas1R3 (Saimiri sciureus, UniProt A3QP08, E142D/S67I/T40S); assay: Ca2+ mobilization, mutated squirrel monkey receptor; assay type: cell-based, squirrel monkey (Saimiri sciureus); settings: for calcium response to sweetener: aspartame 10mM, neotame 1mM, sucralose 2 mM, compared with smTas1R2/smTas1R3; for response in dose-response experiment: versus smTas1R2+smTas1R3; for Bottom (B) of sigmoid dose-response fit / Top (T) of sigmoid dose-response fit: ΔF/F normalized to maximum response of hTas1R2/hTas1R3 to neotame
# [5] = HEK293E cells with Gα16-gust44, dose-response, calcium mobilization
# [6] = ΔF/F normalized to maximum response of hTas1R2/hTas1R3 to neotame
# Sequence of hTas1R2:D142E+hTas1R3 (Q8TE23 20-839 D142E, one chain of several): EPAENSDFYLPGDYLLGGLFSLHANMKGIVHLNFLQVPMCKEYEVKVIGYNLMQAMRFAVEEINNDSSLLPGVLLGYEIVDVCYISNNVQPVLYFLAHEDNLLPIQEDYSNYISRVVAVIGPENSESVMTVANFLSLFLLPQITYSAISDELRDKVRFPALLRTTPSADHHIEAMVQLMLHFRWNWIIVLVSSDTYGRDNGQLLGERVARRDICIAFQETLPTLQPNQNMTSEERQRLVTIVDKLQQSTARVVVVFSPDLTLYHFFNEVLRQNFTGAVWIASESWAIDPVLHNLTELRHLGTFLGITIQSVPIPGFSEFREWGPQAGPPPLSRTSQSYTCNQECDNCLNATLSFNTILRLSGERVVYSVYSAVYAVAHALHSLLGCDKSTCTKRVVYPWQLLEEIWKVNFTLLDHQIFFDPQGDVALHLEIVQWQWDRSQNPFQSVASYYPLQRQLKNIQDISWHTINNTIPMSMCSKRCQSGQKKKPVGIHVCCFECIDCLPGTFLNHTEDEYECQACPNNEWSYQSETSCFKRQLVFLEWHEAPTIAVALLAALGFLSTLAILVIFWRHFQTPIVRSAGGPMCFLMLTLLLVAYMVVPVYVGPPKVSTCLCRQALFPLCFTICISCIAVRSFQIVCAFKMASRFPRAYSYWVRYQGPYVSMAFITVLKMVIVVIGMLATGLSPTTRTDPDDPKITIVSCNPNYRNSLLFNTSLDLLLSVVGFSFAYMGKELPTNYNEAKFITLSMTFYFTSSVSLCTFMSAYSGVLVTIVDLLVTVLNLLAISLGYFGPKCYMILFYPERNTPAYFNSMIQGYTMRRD
# Sequence of smTas1R2:T40S/S67I/E142D+smTas1R3 (A3QP08 20-834 T40S/S67I/E142D): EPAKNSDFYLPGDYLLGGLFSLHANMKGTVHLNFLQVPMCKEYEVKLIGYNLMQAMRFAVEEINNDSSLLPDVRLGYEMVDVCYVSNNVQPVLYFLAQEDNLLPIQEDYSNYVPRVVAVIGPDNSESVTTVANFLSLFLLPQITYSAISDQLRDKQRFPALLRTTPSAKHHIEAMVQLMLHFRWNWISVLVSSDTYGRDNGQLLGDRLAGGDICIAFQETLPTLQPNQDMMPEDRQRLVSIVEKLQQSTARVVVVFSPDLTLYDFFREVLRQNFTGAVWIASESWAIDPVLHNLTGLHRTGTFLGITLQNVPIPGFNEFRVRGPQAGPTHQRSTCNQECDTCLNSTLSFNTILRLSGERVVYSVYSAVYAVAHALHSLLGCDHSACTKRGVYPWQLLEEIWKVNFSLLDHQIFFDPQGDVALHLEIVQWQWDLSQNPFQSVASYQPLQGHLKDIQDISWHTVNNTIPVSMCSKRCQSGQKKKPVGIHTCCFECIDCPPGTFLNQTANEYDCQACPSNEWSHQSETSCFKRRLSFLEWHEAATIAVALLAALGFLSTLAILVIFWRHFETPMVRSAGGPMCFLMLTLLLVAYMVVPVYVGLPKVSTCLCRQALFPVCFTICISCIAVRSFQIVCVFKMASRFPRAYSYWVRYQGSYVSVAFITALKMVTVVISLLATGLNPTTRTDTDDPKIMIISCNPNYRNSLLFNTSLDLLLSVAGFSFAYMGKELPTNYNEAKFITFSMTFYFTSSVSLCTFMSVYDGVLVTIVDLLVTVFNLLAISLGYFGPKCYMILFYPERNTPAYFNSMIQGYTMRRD
Compound,calcium response to sweetener [1],calcium response to sweetener [2],response in dose-response experiment ([2]; dose-response),calcium response to sweetener [3],response in dose-response experiment ([3]; dose-response),EC50 [4] [µM],calcium response to sweetener [4],response in dose-response experiment ([4]; dose-response),Bottom (B) of sigmoid dose-response fit [4],Top (T) of sigmoid dose-response fit [4],"EC50 [2, 5] [µM]","Bottom (B) of sigmoid dose-response fit [2, 6]","Top (T) of sigmoid dose-response fit [2, 6]","EC50 [3, 5] [µM]","Bottom (B) of sigmoid dose-response fit [3, 6]","Top (T) of sigmoid dose-response fit [3, 6]","EC50 [4, 5] [µM]"
"COC(=O)[C@H](Cc1ccccc1)NC(=O)[C@@H](N)CC(=O)O [aspartame, L-α-aspartly-L-phenylalanine methyl ester] (H-Asp-Phe-OMe)",almost abolished; also recorded: abolishes the activity,greatly impaired responsiveness,no responses,abolished,no responses,1200,significant responses,good response,−2.882,32.61,–,–,–,–,–,–,–
COC(=O)[C@H](Cc1ccccc1)NC(=O)[C@H](CC(=O)O)NCCC(C)(C)C [neotame],significantly decreased,greatly impaired responsiveness; also recorded: almost completely abolished,weaker responses,significantly reduced; also recorded: reduced the response to neotame by half,weaker responses,–,significant responses,good responses,−4.671,51.73,12000,−1.486,39.87,1400,1.387,61.12,280
